This is an account of results in ChEMBL document CHEMBL4251569, “Camptothecin-psammaplin A hybrids as topoisomerase I and HDAC dual-action inhibitors” (Eur J Med Chem, 2018).

In one assay the test system is A-431. The assay can be described thus: cells. Particulars: Homo sapiens, A-431, 72 h. It counts as functional, cell-based.
The test system of the next assay is DU-145. Description: cells. The assay is classed as functional, cell-based. Particulars: Homo sapiens, DU-145, 72 h.
A further assay can be described thus: cells. The assay is classed as functional, cell-based. Particulars: Homo sapiens, MM487, 72 h.
A further assay has as its target Histone deacetylase 1 (Homo sapiens, UniProt Q13547). The assay can be described thus: Inhibition of HDAC1 (unknown origin) using RHKK(Ac)AMC as substrate after 1 to 2 hrs by fluorescence assay.
Another assay has as its target Histone deacetylase 4 (Homo sapiens, UniProt P56524). Description: Inhibition of HDAC4 (unknown origin) using fluorogenic substrate after 1 to 2 hrs by fluorescence assay. The method, boiled down:
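Purified HDAC4 preincubated with compound (10 concentrations from 10 µM, triplicate, final 1% DMSO) in 50 mM Tris-HCl pH 8.0, 137 mM NaCl, 2.7 mM KCl, 1 mM MgCl2, 1 mg/ml BSA. Class 2a trifluoroacetyl-lysine fluorogenic substrate added and incubated 1–2 h at 30 °C. Developer with TMP269 stops the reaction; fluorescence read at ex 360/em 460 at plateau. Activity is relative to DMSO, and IC50 comes from a sigmoidal fit.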

In assay [1] the target is Histone deacetylase (HDAC1 and HDAC2) (Homo sapiens) (UniProt Q13547+Q92769). The assay can be described thus: Inhibition of HDAC1/2 in human MM473 cells assessed as increase in hyperacetylation of nuclear histone H4 at 0.2 to 0.5 uM after 24 hrs by Western blot method. It counts as cell-based. The gist of the method:
(§1)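 MM473 cells treated 24 h (0.2 and 0.5 µM), lysed in NP-40 or RIPA with protease/phosphatase inhibitors; 40 µg protein run on SDS-PAGE, transferred to nitrocellulose, blocked in 5% milk/TBST, probed overnight for acetyl-H4, H4, acetyl-tubulin and α-tubulin, HRP secondaries, ECL chemiluminescence; band density normalised to α-tubulin.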
A general note: In western blotting, separated proteins are transferred to a membrane and probed.

Assay [2] concerns the target Protein deacetylase HDAC6 (Homo sapiens) (UniProt Q9UBN7). Description: Inhibition of HDAC6 in human MM473 cells assessed as increase in hyperacetylation of cytoplasmic alpha-tubulin at 0.2 to 0.5 uM after 24 hrs by Western blot method. It counts as cell-based. The method, boiled down:
as §1

Assay [3] relates to MM473. Description: Cell cycle arrest in human MM473 cells assessed as accumulation at G0/G1 phase at 4 uM after 24 hrs by propidium iodide staining-based flow cytometric method (reference value: 54.5%). The assay is classed as functional. For orientation: A flow cytometer gives signals particle by particle.
Assay [4] has as its system MM473. The assay can be described thus: Cell cycle arrest in human MM473 cells assessed as accumulation at S phase at 4 uM after 24 hrs by propidium iodide staining-based flow cytometric method (reference value: 29.8%). It counts as functional.
Assay [5] has as its system MM473. The assay can be described thus: Induction of apoptosis in human MM473 cells at 4 uM after 24 hrs by propidium iodide staining-based flow cytometric method (reference value: 2.5%). It counts as functional.
In assay [6] the test system is MM473. Description: Induction of apoptosis in human MM473 cells at 4 uM after 48 hrs by propidium iodide staining-based flow cytometric method (reference value: […]). The assay is classed as functional.
The nature of assay [7]: Cell cycle arrest in human MM487 cells assessed as accumulation at G2/M at 0.3 uM after 24 hrs by propidium iodide staining-based flow cytometric method (reference value: 16.9%). It counts as functional.
The nature of assay [8]: Cell cycle arrest in human MM487 cells assessed as accumulation at S phase at 0.3 uM after 48 hrs by propidium iodide staining-based flow cytometric method (reference value: 13.7%). The assay is classed as functional.
A short description of assay [9]: Induction of apoptosis in human MM487 cells at 0.3 uM after 48 hrs by propidium iodide staining-based flow cytometric method (reference value: 0.3%). The assay is classed as functional.
Assay [10] is described as follows: Induction of apoptosis in human MM487 cells at 0.3 uM after 72 hrs by propidium iodide staining-based flow cytometric method (reference value: 0.6%). The assay is classed as functional.
The next assay relates to OCI-Ly3. Description: cells. Particulars: Homo sapiens, OCI-Ly3, 72 h.

Calls of active or inactive are those of the source. The rule behind the calls is not given here.

Chain of Histone deacetylase 4 (P56524 whole entry): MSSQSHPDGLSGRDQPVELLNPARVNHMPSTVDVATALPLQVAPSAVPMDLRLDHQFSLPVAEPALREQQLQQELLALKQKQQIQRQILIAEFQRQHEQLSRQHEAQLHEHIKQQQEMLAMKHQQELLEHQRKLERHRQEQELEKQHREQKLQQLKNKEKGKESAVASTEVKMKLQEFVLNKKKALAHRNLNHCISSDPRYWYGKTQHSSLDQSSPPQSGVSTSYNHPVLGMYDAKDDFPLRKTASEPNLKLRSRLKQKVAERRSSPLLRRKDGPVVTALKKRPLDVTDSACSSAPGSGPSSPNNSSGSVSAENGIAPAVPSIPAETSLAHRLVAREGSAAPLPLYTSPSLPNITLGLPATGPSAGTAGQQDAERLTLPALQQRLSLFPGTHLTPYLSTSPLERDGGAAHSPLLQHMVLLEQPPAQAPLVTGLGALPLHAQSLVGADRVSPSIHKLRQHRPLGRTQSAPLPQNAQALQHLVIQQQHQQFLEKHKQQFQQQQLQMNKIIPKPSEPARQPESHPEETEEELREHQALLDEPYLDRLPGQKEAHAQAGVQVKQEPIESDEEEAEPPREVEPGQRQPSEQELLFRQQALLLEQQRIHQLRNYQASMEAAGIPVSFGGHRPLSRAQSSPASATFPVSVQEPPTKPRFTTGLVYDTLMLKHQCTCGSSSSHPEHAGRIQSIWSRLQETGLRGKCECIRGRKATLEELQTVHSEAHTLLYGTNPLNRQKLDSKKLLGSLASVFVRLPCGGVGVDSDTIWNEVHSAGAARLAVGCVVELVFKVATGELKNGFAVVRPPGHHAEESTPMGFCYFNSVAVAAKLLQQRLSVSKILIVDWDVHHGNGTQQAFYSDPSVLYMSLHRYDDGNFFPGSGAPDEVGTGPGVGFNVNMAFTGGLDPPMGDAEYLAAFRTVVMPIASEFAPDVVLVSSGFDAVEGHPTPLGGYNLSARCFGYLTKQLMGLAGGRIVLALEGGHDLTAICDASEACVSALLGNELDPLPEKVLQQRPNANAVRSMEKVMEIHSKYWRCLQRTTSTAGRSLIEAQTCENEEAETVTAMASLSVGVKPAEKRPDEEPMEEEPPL
Chain of Histone deacetylase 1 (Q13547 whole entry): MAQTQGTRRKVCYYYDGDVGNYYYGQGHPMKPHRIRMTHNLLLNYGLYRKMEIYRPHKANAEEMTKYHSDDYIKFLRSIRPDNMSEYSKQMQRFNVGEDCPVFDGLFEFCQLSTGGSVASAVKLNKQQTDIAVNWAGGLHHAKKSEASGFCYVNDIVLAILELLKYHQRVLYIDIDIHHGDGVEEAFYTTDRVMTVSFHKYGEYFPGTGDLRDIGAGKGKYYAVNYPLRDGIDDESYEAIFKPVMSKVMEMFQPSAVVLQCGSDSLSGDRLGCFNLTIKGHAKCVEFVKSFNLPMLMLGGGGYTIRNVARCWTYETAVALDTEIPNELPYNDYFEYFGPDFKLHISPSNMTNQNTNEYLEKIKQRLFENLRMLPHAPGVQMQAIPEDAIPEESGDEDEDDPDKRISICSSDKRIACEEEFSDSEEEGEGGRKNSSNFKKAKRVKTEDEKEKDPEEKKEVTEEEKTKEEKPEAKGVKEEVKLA
Chain of Histone deacetylase (HDAC1 and HDAC2) (Homo sapiens) (Q13547 whole entry, looked up): as the sequence (Q13547 whole entry) above
Chain of Histone deacetylase (HDAC1 and HDAC2) (Homo sapiens) (Q92769 whole entry, looked up): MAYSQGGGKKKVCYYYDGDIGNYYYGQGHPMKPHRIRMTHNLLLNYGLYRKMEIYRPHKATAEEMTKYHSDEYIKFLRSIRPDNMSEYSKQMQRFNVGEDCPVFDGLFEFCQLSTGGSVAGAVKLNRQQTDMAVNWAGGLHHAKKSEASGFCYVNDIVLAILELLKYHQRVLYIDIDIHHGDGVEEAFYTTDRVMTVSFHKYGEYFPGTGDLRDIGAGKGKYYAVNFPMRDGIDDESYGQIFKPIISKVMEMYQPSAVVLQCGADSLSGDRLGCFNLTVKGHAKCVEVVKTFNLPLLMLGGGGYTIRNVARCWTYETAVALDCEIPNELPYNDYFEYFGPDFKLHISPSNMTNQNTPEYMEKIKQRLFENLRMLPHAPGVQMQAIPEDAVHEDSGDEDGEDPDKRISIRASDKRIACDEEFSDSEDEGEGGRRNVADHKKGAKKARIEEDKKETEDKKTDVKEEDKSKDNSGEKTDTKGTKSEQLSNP
Chain of Protein deacetylase HDAC6 (Homo sapiens) (Q9UBN7 whole entry): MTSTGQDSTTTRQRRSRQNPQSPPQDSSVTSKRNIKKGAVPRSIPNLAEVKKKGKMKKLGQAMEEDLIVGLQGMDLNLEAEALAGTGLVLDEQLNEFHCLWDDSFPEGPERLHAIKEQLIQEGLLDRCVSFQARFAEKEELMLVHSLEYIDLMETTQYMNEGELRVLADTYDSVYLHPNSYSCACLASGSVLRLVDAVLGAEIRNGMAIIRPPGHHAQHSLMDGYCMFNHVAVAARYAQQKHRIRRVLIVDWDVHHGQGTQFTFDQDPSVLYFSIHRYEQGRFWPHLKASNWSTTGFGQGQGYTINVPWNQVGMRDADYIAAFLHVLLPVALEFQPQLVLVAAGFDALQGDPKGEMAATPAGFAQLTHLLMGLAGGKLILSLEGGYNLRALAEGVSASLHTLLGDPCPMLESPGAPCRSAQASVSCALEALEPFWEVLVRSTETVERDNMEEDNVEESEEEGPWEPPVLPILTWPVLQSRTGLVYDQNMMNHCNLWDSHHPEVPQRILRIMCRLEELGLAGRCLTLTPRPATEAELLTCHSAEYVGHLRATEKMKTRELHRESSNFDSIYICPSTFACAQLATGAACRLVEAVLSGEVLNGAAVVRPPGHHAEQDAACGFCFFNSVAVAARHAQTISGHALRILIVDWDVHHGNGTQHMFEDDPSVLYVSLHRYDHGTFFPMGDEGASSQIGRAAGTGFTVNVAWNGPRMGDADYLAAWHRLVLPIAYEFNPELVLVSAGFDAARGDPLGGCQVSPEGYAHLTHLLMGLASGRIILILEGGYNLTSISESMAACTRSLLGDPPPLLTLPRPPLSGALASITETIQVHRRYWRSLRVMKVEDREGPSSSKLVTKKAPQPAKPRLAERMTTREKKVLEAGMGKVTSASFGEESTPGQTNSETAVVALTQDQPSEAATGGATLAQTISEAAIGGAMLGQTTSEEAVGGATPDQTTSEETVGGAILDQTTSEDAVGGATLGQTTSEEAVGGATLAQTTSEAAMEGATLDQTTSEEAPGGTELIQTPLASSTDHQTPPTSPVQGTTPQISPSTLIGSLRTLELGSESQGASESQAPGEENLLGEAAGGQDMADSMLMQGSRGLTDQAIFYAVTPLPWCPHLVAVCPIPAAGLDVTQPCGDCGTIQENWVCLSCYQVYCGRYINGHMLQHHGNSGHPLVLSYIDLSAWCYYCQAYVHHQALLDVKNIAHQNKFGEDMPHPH

Turning to `CC[C@@]1(O)C(=O)OCc2c1cc1n(c2=O)Cc2c-1nc1ccccc1c2/C=N/OCCCCCC(=O)NCCSSCCNC(=O)/C(Cc1ccc(O)c(Br)c1)=N\O`, the IC50 in the assay on A-431 is 180 nM; in the assay with DU-145 it was 110 nM; in “cells” it was 130 nM; against Histone deacetylase 1, 150 nM; at Histone deacetylase 4, “Not Active”; with OCI-Ly3, 100 nM. Moreover, the inhibition result in assay [1] is “Active”. Further, the inhibition entry in [2] was “inactive”. The Activity with MM473 [3] is reported as 28%; in the assay on MM473 [4], 58.97%; in the assay on MM473 [5], 3.8%; with MM473 [6], 9.9%; in [7] it was 1.8%; in [8] it was 67.8%. The Activity in assay [9] is listed as 13.1%; in assay [10] it was 25.4%.

One may read the IC50 as the concentration that gives 50% inhibition. A higher IC50 goes with weaker potency in that assay.
